Source: PubChem (Broad Institute)
CAL PDZ FP-1: CAL PDZ peptide-binding inhibitors, primary screen, biochemical, fluorescence polarization, Cer-tagged CAL PDZ, HTS; 330,000 tested, 0.02% active; inhibition, % at 20 µM; Golgi-associated PDZ and coiled-coil motif-containing protein (Homo sapiens), Q9HD26; purified CAL PDZ, TMR-peptide fluorescence polarization, 1 h;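 active = highest replicate inhibition of at least 40%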;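 note: plate controls were DMSO neutral control wells for no effect and unlabeled competitor peptide control wells for full effect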
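System: tagged CAL PDZ domain. Schedule: 1 h room-temperature incubation prior to read. Signal: fluorescence polarization (mP). Measure: percent inhibition from loss of millipolarization.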
LANA DNA inh: inhibitors of KSHV C-LANA binding to DNA, primary screen, biochemical, fluorescence polarization, FAM-LBS DNA, MBP-C-LANA, single point; AID 504423, 2011; inhibition, % at 9 µM; 340,000 tested, 0.078% active;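 active = highest replicate inhibition at or above 60% at 9 µM, even if other replicates fall short; inactive = all replicates below 60% inhibition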;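 note: 0% = neutral control wells and 100% = 4 µM acridine orange control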
miR122 inh: miR-122 Renilla sensor signal increase in Huh7, primary screen, miR-122 inhibitor project, cell-based, single point, plate reader. Huh7 miR-122 Renilla luciferase sensor, 48 h; neutral wells = 0, positive control = 100. activation (reporter increase), % at 12.5 µM. 340,000 tested, 0.3% active;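 active = mean replicate activation score at least 90 and every replicate individually at or above 90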;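 note: higher luciferase means less miR-122 activity so hits act as miR-122 inhibitors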
Keap1-Nrf2 PPI: Keap1-Nrf2 protein-protein interaction inhibitors, primary screen, biochemical, fluorescence polarization, single point; Kelch-like ECH-associated protein 1 (Homo sapiens), Q14145; Keap1 Kelch-Nrf2 peptide fluorescence polarization, 1536-well; inhibition, % at 9.4 µM; 340,000 tested, 0.15% active; AID 504523, 2011; in the data active = inhibition above about 12%;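 note: human Keap1 Kelch domain with fluorescein labeled Nrf2 9mer peptide probe; 0% = neutral control wells and 100% = peptide positive control; higher means more block of Keap1 binding to Nrf2 peptide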
Target sequence (Q14145 whole entry, looked up, the tested form may be a part): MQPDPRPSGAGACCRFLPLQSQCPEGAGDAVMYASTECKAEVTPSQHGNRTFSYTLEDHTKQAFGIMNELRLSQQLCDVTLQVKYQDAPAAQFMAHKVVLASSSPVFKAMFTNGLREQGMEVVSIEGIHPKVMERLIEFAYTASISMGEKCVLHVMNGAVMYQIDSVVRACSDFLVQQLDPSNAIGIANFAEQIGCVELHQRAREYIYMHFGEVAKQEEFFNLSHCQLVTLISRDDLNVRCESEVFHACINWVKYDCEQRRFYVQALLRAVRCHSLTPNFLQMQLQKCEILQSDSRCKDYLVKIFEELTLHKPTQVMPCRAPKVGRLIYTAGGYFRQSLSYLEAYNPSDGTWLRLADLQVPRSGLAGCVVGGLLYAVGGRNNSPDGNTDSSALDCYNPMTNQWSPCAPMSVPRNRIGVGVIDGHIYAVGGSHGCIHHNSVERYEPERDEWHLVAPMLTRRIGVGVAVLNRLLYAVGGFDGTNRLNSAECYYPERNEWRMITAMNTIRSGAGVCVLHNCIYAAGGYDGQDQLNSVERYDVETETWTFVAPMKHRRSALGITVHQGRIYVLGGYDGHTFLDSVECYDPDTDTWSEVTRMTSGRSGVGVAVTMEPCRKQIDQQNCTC
CAL PDZ FP-2: untagged CAL PDZ binding inhibitors, primary screen, biochemical, fluorescence polarization, HTS | Golgi-associated PDZ and coiled-coil motif-containing protein (Homo sapiens), Q9HD26 | purified CAL PDZ, TMR-peptide fluorescence polarization, 1 h | inhibition, % at 24.9 µM | 300,000 tested, 0.92% active | AID 602252, 2012;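 active = mean inhibition of at least 30% with at least half of replicates also reaching 30%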;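 note: 0% = DMSO neutral control and 100% = excess unlabeled competitor peptide PRC23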
* marks the source's active call; other numbers are inactive results; nt = no result shown; [ ] = remark or other dose. An excerpt weighted towards active compounds, which were near 1.1% of everything screened.

SMILES	CAL PDZ FP-1	LANA DNA inh	miR122 inh	Keap1-Nrf2 PPI	CAL PDZ FP-2
CCC(=O)N(C)C[C@H]1Oc2ncc(Br)cc2C(=O)N([C@@H](C)CO)C[C@H]1C	nt	nt	1.6[16.7 µM]	nt	nt
CC1(c2ccc3c(c2)OCO3)NC(=O)N(CC(=O)Nc2ccccc2[N+](=O)[O-])C1=O (configuration not stated)	-0.8	-1.0	-9.7	0.6	46.1*
COc1ccc(NC(=O)Nc2ccc3c(c2)CC(=O)N([C@@H](C)CO)C[C@@H](C)[C@H](CN(C)C(=O)NC(C)C)O3)cc1	nt	nt	101.0*[16.7 µM]	nt	nt
N#CC1(NC(=O)COC(=O)C2=COCCO2)CCCCC1	1.3	nt	0.8	194.2*	nt
CNC(=O)c1cn(-c2ccc(Cl)cc2)c(=O)c2ccccc12	nt	-0.4	nt	-6.4	47.5*
Cc1ccc(C2CN(C)C3(C(=O)Nc4ccccc43)C23COc2ccccc2C3=O)cc1 (configuration not stated)	1.0	-0.8	295.3*	-1.6	-2.1
O=c1[nH][nH]c2c(N=Cc3ccccc3O)ccc(F)c12	1.2	86.8*	-2.8	-1.6	-6.8
COc1ccc(/C=C/CN2CCCC(CO)(Cc3cccc(Cl)c3)C2)cc1 (configuration not stated)	-2.0	0.4	-10.6	1.5	54.4*
COc1ccc(NC(=O)Nc2cccc3c2O[C@@H](CN(C)Cc2ccc(Cl)c(Cl)c2)[C@@H](C)CN([C@@H](C)CO)C3=O)cc1	nt	nt	64.5[16.7 µM]	nt	nt
C[C@@H]1CCCCO[C@@H](CN(C)Cc2ccc(Cl)c(Cl)c2)[C@H](C)CN([C@@H](C)CO)C(=O)c2cc(NC(=O)C3CCCCC3)ccc2O1	nt	nt	-20.8[16.7 µM]	nt	nt
C[C@H]1CN([C@@H](C)CO)S(=O)(=O)c2ccc(C#Cc3ccc(F)cc3)cc2O[C@@H]1CN(C)C(=O)c1ccccn1	nt	nt	18.9[16.7 µM]	nt	nt
Cc1noc(C)c1S(=O)(=O)Nc1ccc2c(c1)C(=O)N([C@@H](C)CO)C[C@@H](C)[C@H](CN(C)S(=O)(=O)c1ccccc1)OCCCC[C@H](C)O2	nt	nt	1.0[16.7 µM]	nt	nt
COC(=O)Nc1ccc(S(=O)(=O)N2CCCCC2C(=O)O)cc1 (configuration not stated)	-0.8	-1.9	nt	-0.2	73.1*
COCCOCC(O)CN1CCN(c2ccccc2)CC1 (configuration not stated)	-0.2	0.7	7.6	-0.8	31.8*
COc1cccc(NC(=O)N2C[C@@H](O)COC[C@H]3O[C@H](CC(=O)NC4Cc5ccccc5C4)CC[C@@H]32)c1	nt	nt	-3.8[16.7 µM]	nt	nt
COc1ccccc1N=Nc1c(C)[nH]n(-c2ccccc2)c1=O	-0.3	-1.2	-1.1	-0.1	0.6
COc1ccc(S(=O)(=O)N(C)C[C@H]2Oc3ccc(NC(=O)C4CC4)cc3C(=O)N([C@@H](C)CO)C[C@H]2C)cc1	nt	nt	50.0[16.7 µM]	nt	nt
CCN(CC)CCn1c(=S)[nH]c2ccccc2c1=O	-2.4	0.2	0.5	-9.1	-3.9
CC(=O)Nc1ccc(S(=O)(=O)Nc2cccc(-c3nc4ccccc4o3)c2)cc1	-1.7	0.9	137.7*	-3.5	-1.5
CC(NC(=O)CCC(=O)c1ccccc1)c1ccc(F)cc1 (configuration not stated)	-1.7	0.4	-2.3	0.8	-1.2
C/C=C/c1ccc2c(c1)O[C@@H](CN(C)C(=O)NC(C)C)[C@@H](C)CN([C@@H](C)CO)S2(=O)=O	nt	nt	-7.6[16.7 µM]	nt	nt
COc1ccc2[nH]cc(CCNC(=O)Cc3ccc(Br)cc3)c2c1	-0.2	2.0	0.0	2.2	-3.2
O=C1C(Oc2ccccc2)C(c2ccc3c(c2)OCO3)N1CCc1ccc(F)cc1 (configuration not stated)	0.3	-0.5	238.2*	-2.7	nt
COCC(=O)N(C)C[C@@H]1Oc2ncc(C#Cc3cccnc3)cc2C(=O)N([C@H](C)CO)C[C@H]1C	nt	nt	112.7*[16.7 µM]	nt	nt
Cc1ccccc1-c1ccc([C@@H]2[C@H](CO)N3CCCCN(C(=O)CN4CCOCC4)C[C@@H]23)cc1	nt	nt	5.6[16.7 µM]	nt	nt
SMILES	CAL PDZ FP-1	LANA DNA inh	miR122 inh	Keap1-Nrf2 PPI	CAL PDZ FP-2
CN(C)S(=O)(=O)Oc1ccc(C(=O)Nc2cccc(C(F)(F)F)c2)cc1	-0.4	0.4	nt	1.4	38.2*
O=C(NCC1CCCN(Cc2cccc(F)c2)C1)c1cccc2ccccc12 (configuration not stated)	0.0	0.3	0.0	-3.8	68.0*
CCCNC(=O)NC[C@H]1[C@H](c2ccc(C3=CCCC3)cc2)[C@@H](CO)N1C(C)=O	nt	nt	0.0[16.7 µM]	nt	nt
COc1cc(S(=O)(=O)Nc2cccc3cn[nH]c23)c(OC)cc1Cl	-0.6	-0.1	19.9	-0.3	95.1*
Cc1cc(OCC(=O)NCc2ccccn2)c2c(C)cc(=O)oc2c1	-0.2	0.6	0.1	1.2	47.1*
COc1ccc(CCNC(=O)CC(=O)NCCc2ccc(OC)cc2)cc1	-0.6	-0.2	1.1	0.0	9.9
COC(=O)c1cc2ccsc2n1Cc1cccc(F)c1	0.3	-0.7	nt	-2.0	79.3*
COc1ccc(NC(=O)N(C)C[C@H]2Oc3ccc(NC(=O)C4CCCCC4)cc3CC(=O)N([C@@H](C)CO)C[C@@H]2C)cc1	nt	nt	1.8[16.7 µM]	nt	nt
C[C@@H]1CN([C@@H](C)CO)C(=O)c2cc(C#Cc3cccnc3)cnc2O[C@H]1CN(C)Cc1ccccc1	nt	nt	5.8[16.7 µM]	nt	nt
Cc1nn(C)cc1NC(=O)C[C@@H]1CC[C@@H]2[C@@H](COc3ccc(NC(=O)C(C)C)cc3C(=O)N2C)O1	nt	nt	-12.5[16.7 µM]	nt	nt
N#CC1=C(N)Oc2n[nH]c(-c3cccnc3)c2C1c1ccc([N+](=O)[O-])o1 (configuration not stated)	-5.4	-3.7	nt	-1.2	51.3*
COc1ccc(S(=O)(=O)Nc2ccc(S(=O)(=O)N3CCOCC3)cc2)cc1	-2.7	0.2	159.8*	-1.1	-17.1
COC(=O)c1cn(-c2ccc(Cl)cc2)c(=O)c2ccccc12	-0.1	-0.2	nt	-0.9	-4.1
CCN1CC2=C(OC(N)=C(C#N)C2c2ccccc2)/C(=C\c2ccccc2)C1 (configuration not stated)	nt	3.2	-5.3	-2.9	-1.8
C[C@H](CO)N1C[C@H](C)[C@H](CN(C)C)Oc2cc(-c3ccc(C#N)cc3)ccc2S1(=O)=O	nt	nt	-2.7[16.7 µM]	nt	nt
FC(F)Sc1ccc(NC(=S)NC2CCCCC2)cc1	-0.2	0.9	120.8*	3.2	-3.1
COc1cc(NC(=S)N2CCN(S(=O)(=O)c3ccc(F)cc3)CC2)cc(OC)c1	-1.7	-1.1	nt	-6.3	48.3*
CCOc1ccc(Cl)cc1S(=O)(=O)NC1CCCC1	-1.4	-0.7	114.1*	-4.1	-0.3
